From PubChem BioAssay AID624467 (The Scripps Research Institute Molecular Screening Center, 2012) come the findings set out here.

Molecules are shown by their SMILES. Where “and” joins values, the source holds several entries; their conditions need not be identical. Equal values may be shown once. Among all 360,000 compounds or so, about 3,600 (1%) were called active. The full list was thinned out, with actives kept by preference. Values without a mark were called inactive.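 Rule for the calls: active = activation above the mean activation of all test compounds in the run plus 3 SD (cut at about 38% in these data); inactive = the rest.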

Sequence of Trace amine-associated receptor 1 (Homo sapiens) (Q96RJ0 whole entry, looked up): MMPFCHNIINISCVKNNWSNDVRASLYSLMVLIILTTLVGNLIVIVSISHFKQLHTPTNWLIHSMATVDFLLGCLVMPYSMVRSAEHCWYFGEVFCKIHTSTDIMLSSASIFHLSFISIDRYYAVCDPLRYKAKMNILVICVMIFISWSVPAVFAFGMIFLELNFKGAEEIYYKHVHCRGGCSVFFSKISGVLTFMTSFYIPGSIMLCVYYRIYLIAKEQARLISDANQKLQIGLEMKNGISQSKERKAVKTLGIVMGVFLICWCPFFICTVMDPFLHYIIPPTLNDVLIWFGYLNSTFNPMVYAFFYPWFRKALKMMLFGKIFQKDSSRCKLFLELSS

In this assay the target is Trace amine-associated receptor 1 (Homo sapiens) (UniProt Q96RJ0). Kind of assay: activators of TAAR1 calcium mobilization – Fluo-8 calcium fluorescence, CHO RD-HGA16 cells, primary screen (AID 624467). To be noted: CHO RD-HGA16 TAAR1, Fluo-8 calcium fluorescence; at 3 µM; stronger effect = higher value; vehicle wells 0%, saturating PEA agonist 100%. An outline of the steps:
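Assay system – CHO-derived RD-HGA16 cells with stable Gα16 and human TAAR1 · Compound dosing – one-point dosing at 3 µM (nominal) · Incubation – 17-24 h seeding, 75 min 37 °C dye, 30 min RT · Measured by – kinetic Fluo-8 calcium fluorescence · Control set – DMSO vehicle as 0%, PEA at EC100 as 100% · Repeats – single well for each compound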
(In general: Calcium assays in cells follow changes in intracellular calcium, usually with a dye or a luminescent sensor.)
`COC(=O)c1c(-c2ccc(OC)cc2)c2c(c3c4cc(OC)ccc4n(S(=O)(=O)c4ccc(F)cc4)c13)C(=O)N(C)C2`: the activation is -0.58%. With `COc1cccc(CNC(=O)[C@H]2CCCN2C(=O)[C@H]2CCCN2C(=O)c2ccc(F)cc2)c1` the figure was -0.3%; with `CC1(C)CC(=O)C=C(c2ccccc2CO)C1=O`, 0.98%.

As for `O=C(CCNC(=O)Cn1ccc2ccccc2c1=O)NCCC1=CCCCC1`, the activation was 1.79%. In the case of `Cc1ccccc1C(=O)N[C@H](C(=O)N1CCC[C@H]1C(=O)NCc1ccccc1)C(C)C`, the activation was 1.24%. Next, `CC(C)(C)n1nc(C2CC2)c(Br)c1NC(=O)c1ccccc1F`: -2.19%; `O=C(OCCOc1ccccc1F)c1cc(S(=O)(=O)N2CCOCC2)ccc1F`: 3.93%. Consider `CC(=O)Nc1ccccc1Sc1ccc2c3c(cccc13)C(=O)N(c1ccc(C)cc1)C2=O`, for which the activation was 47.3% (active). Next, `O=C(Cc1ccc(Cl)cc1)NC(=S)Nc1ccccc1O`: 138% (active); `COC(=O)C(C(=O)OC)c1ccccc1NS(=O)(=O)c1cccc2ccccc12`: -0.61%. With `COc1ccc2nc3n(c(=O)c2c1)-c1ccc(Cl)cc1C(=O)NC3Cc1ccccc1` (stereo not given) the figure was 4.87%; with `COc1ccc(OC)c(C(C)NC(=S)Nc2ccc(S(=O)(=O)Nc3ncccn3)cc2)c1` (stereo not given), 1.66%. With `COC(=O)Cc1csc(Nc2c(C)n(C)n(-c3ccccc3)c2=O)n1` the figure was 7.82%; with `Brc1cnc2ccccc2c1N1CCCCC1`, 5.6%; with `CN(C)C(CNC(=O)c1cccc(S(=O)(=O)Nc2ccc(Br)cc2)c1)c1ccco1` (stereo not given), 16.7%. `COC(=O)c1[nH]c2cccc(C)c2c1NC(=O)CN1CCCc2ccccc21`: the activation is 38.2% (active). With `COCCNC(=O)C1CCN(C(=O)C2CC(=O)N(c3ccc(C)cc3)C2)CC1` (stereo not given), the activation was -0.76%.

Consider `OC(COc1ccccc1)CN1CCN(c2cccc(Cl)c2)CC1` (stereo not given), for which the activation was 4.5%. With `CN(C(=O)c1cccc(NC(=O)C2CCN(C(=O)OC(C)(C)C)CC2)c1)C1CCC1` the figure was 12.7%. With `COc1cc(OC)cc(C(=O)NCC(=O)OCC(=O)NC(C)CCc2ccccc2)c1` (stereo not given) the figure was 4.34%; with `O=C(Nc1ccncc1)Nc1ccc(F)cc1`, 78.9% (active). Next, `CC1CCCN(c2cccc3c2S(=O)(=O)N(Cc2ccc(F)cc2)[C@@H](C)[C@H](c2ccccc2)O3)C1` (stereo not given in full): 0.84%; `COc1ccc(Cl)cc1C(=O)NNC(=O)c1nc2nc(C)cc(C)n2n1`: -0.4%.

With `COc1ccc(C(=O)OCC(=O)NCC2CCCO2)cc1[N+](=O)[O-]` (stereo not given), the activation is -0.84%. Regarding `CC(C)(C)Nc1c(N)c(=O)oc2ccccc12`, the activation is 9.39%. As for `COc1cc(NC(=O)c2cncc(-c3ccc(C#N)cc3)c2)cc(C(=O)Nc2cccc(C(F)(F)F)c2)c1`, the activation was 7.65% and 3.81%.

As to `CSc1nc(N)c(C#N)c(-c2ccccc2Cl)c1C#N`, the activation was 56.9% (active). Next, `O=C(Nc1cccc(NC(=O)c2ccc(Br)cc2)c1)c1ccccc1`: 63.2% (active); `Cc1ccccc1-c1nc(CS(=O)(=O)CC(=O)NC(C)c2ccccc2)c(C)o1` (stereo not given): -0.93%. Consider `COc1ccc(/C(N)=N/OC(=O)CCCc2ccccc2)cc1`, for which the activation is 5.81%.

With `CC(C)CC(=O)NC(=S)NNC(=O)c1cccc([N+](=O)[O-])c1`, the activation is 20.7%. Next, `CCOc1ccccc1NC(=S)NC(=O)CCc1ccccc1`: -1.05%; `C[C@H]1[C@H](c2ccccc2)Oc2cc(Br)ccc2S(=O)(=O)N1Cc1cccc(F)c1`: 2.18%; `Cc1nc(NC(=O)C(C)(C)C)sc1[N+](=O)[O-]`: 1.6%. For `O=C1N[C@@H](c2ccccc2)COC(=O)[C@H](Cc2ccc(F)cc2)C/C=C\C[C@@H]1CC(=O)N(CCO)Cc1ccccc1`, the activation was 18.8%. With `C[C@@H](CN1C2=NC[C@@H](Cc3ccccc3)N2C[C@H]1Cc1ccc(O)cc1)NC(=O)CCC1CCCCC1` the figure was -0.01%; with `Cc1cccc(CCNS(=O)(=O)c2ccc(S(=O)(=O)NC3CCCC3)cc2)c1`, 42.8% (active); with `CC(C)(C)Oc1ncc(Br)c(OC(C)(C)C)n1`, 1.63%. With `CCCn1nc2cc(C(=O)NCc3ccccc3)ccc2c1OCC` the figure was 3.65%; with `CC(C)(C)NC(=O)c1cccc(NC(=O)Cc2ccc(Br)cc2)c1`, 2.23%. Next, `COC(=O)C1=C(C)N(Cc2ccc(F)cc2)C(=S)NC1c1cccc(Cl)c1` (stereo not given): -0.89%; `COCc1nc2ccccc2n1Cc1ccccc1Br`: 12.1%; `Cc1ccccc1CN1C(=O)c2ccccc2Sc2ccc(C(=O)NCCCN3CCOCC3)cc21`: 40.1% (active).

In the case of `CC(=NNC(N)=O)c1ccc(Cl)c(-n2cccc2)c1`, the activation is 0.51%. With `Cc1cccc(C)c1-n1c(C)cc(/C=C2\C(=O)NN(c3ccccc3)C2=O)c1C` the figure was 38.3% (active). With `CC1(C(=O)NS(=O)(=O)c2cccc(OC(F)F)c2)CCN1C(=O)COc1ccc(Cl)cc1` (stereo not given), the activation is 1.84%. As to `O=C(Nc1n[nH]c(C(F)(F)F)n1)c1cccs1`, the activation was -0.13%. With `O=c1c2cc(Br)ccc2nc(-c2cccc(Cl)c2)n1O` the figure was 51.9% (active).

For the compound `COc1ccc(-c2ccccc2C2Cc3nnccc3CN2C(=O)Nc2ccccc2)cc1` (stereo not given), the activation is -0.83%. Next, `Cc1ccc2cc(C)c(N3CCC(C)CC3)nc2c1`: 17.1%; `Cc1cccc(CCNS(=O)(=O)c2ccc3c(c2)NC(=O)CO3)c1`: 5.47%. With `COc1ccc(NC(=O)COC(=O)Cn2c(C)nc3ccccc32)cc1OC` the figure was 8.05%. On to `COc1ccccc1Cc1c(-c2ccc(Cl)cc2)nc2c3ccccc3ccn12`, for which the activation was 0.7%. Next, `OC(c1ccccc1)(c1ccccc1)C1CCN(CCCOc2ccccc2)CC1`: 23.6%.

Take `CN(C)CCCN(C(=O)c1ccc(S(=O)(=O)N2CCCc3ccccc32)cc1)c1nc2ccc(F)cc2s1`: the activation was 58.5% (active). Next, `CCC(C(=O)Nc1ccc(C(C)C)cc1)c1ccccc1` (stereo not given): 95.2% (active). With `O=C1CCC/C=C/C[C@@H](CC(=O)N(CCO)Cc2ccccc2)C(=O)NC[C@H](c2ccccc2)O1` the figure was 5.38%. With `COC(=O)C1=C(C)N(Cc2cccc(C(F)(F)F)c2)C(=NCc2cccc(C(F)(F)F)c2)NC1c1ccccc1C(F)(F)F` (stereo not given) the figure was -0.1%; with `Cc1cccc(N(CC(=O)N2CCOCC2)S(C)(=O)=O)c1`, 0.3%; with `CN(CCO)C(=O)c1nc[nH]c1C(=O)N(C)Cc1ccccc1`, 0.95%.

With `Cc1ccccc1N/C(SCc1ccc(Cl)cc1)=C(/C#N)C(N)=O`, the activation was 6.27%. Next, `CC1CCc2sc(C(=O)N/N=C/C3CCCCC3)cc2C1` (stereo not given): 5.23%; `O=C1NC[C@H](CCCCN2CCN(CCc3ccccc3)C(=O)C2=O)N(CC2CCCCC2)C1=O`: 1.95%; `O=C(Cn1cnc2c(cnn2-c2ccc(F)cc2)c1=O)NCCc1ccccc1`: -0.7%.

Turning to `Brc1ccc(COCCc2cn(Cc3ccccc3)c3ccccc23)cc1`, the activation was 0.28%. Turning to `COC(=O)c1ccccc1NC(=O)CN(Cc1ccc(Cl)cc1)S(C)(=O)=O`, the activation is 8.09%.

Turning to `O=C(NCc1ccccc1)[C@@H]1CCCN1C(=O)[C@H]1CCCN1C(=O)c1cccc(Cl)c1`, the activation is -0.12%. Next, `CCOC(=O)C1CCN(S(=O)(=O)c2ccc3c(c2)N(C(C)=O)CCO3)CC1`: -0.05%; `O=C(Nc1nnc([C@H]2C[C@H](O)[C@@H](CO)O2)s1)c1cccc(Cl)c1`: 2.33%. As to `Cc1cc(CN(C)C(=O)c2cc(COc3ccc(C)c(C)c3)on2)n[nH]1`, the activation was 2.87%. With `CCOC(=O)Cn1c2c(n(-c3ccc(F)cc3)c1=O)C=C(c1ccccc1)[C@@H](C)C(C(=O)N(C)C1CCCCC1)=C2` the figure was -1.16%; with `O=C1NC[C@H](CCCCN2C[C@H](Cc3ccc(O)cc3)N(CC3CCCCC3)C(=O)C2=O)N(CCc2ccccc2)C1=O`, -0.06%. Next, `COc1ccc(S(=O)(=O)Nc2ccc3c(c2)C(=O)N([C@H](C)CO)C[C@H](C)[C@@H](CN(C)C)OCCCC[C@H](C)O3)cc1`: 1.27%; `COC(=O)c1ccc2nc(-c3ccc(OC)c(OC)c3)c(Cc3ccccc3)n2c1`: -2.01%. With `COc1ccc(C)cc1NC(=S)N1CCOCC1` the figure was 0.86%; with `COc1ccc(-c2ccc3c(n2)CCCN3S(=O)(=O)c2ccc(C)cc2)cc1`, 1.61%; with `Cc1ccccc1NC(=S)NC(=O)Cc1ccc(Cl)cc1`, 82.3% (active).

Consider `Cc1ccc2cc(C)c(N3CCN(c4ccc(F)cc4)CC3)nc2c1`, for which the activation was 1.28%. With `CCCN1CNC(=S)N(CCc2ccccc2)C1` the figure was 4.93%; with `Nc1cccc2c1C(=O)N(Cc1nnc(-c3ccccc3Br)o1)C2=O`, 75.4% (active); with `C[C@@H]1CN([C@@H](C)CO)S(=O)(=O)c2ccc(C#Cc3cccc(F)c3)cc2O[C@H]1CN(C)S(=O)(=O)c1cn(C)cn1`, 20.9%. With `Nc1cc(OC(=O)c2ccccc2Br)nn1S(=O)(=O)c1ccccc1` the figure was 78% (active); with `COC(=O)[C@]1(Cc2ccccc2)NC=C(C(=O)c2ccccc2)[C@@H]1c1cccc(OC)c1`, 0.41%; with `CCc1c(-c2ccc(F)cc2)ncn1Cc1cccc(-c2ccccc2)c1`, 0.6%. With `CC(C)S(=O)(=O)c1csc(NC(=O)Nc2ccc(Cl)cc2)c1Cl` the figure was 17.9%.
